Reference: ChEMBL document CHEMBL2375244 (J Med Chem, 2013)

Legend:
BT-549 = assay: Cytotoxicity against human BT549 cells after 72 hrs by resazurin/resorufin-based fluorescence assay; type: functional, cell-based; conditions: BT-549, 72 h
How it was run: (§1)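 CellTiter-Blue viability: 1200 cells per well seeded, incubated overnight at 37 °C, 5% CO₂; drugs serially diluted 2:3 in medium, four replicate wells per concentration plus four diluent-only control wells; 72 h exposure; resazurin reduction to resorufin read by fluorescence (579 nm ex/584 nm em). IC50 is the average of three data sets, each using nine concentrations between 0.004 μM and 12.5 μM.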

SK-BR-3 = assay: Cytotoxicity against human SK-BR-3 cells after 72 hrs by resazurin/resorufin-based fluorescence assay; type: functional, cell-based; conditions: SK-BR-3, 72 h; how it was run: as §1
MDA-MB-231 = assay: Cytotoxicity against human MDA-MB-231 cells after 72 hrs by resazurin/resorufin-based fluorescence assay; type: functional, cell-based; conditions: MDA-MB-231, 72 h
A673 = assay: Induction of apoptosis in human A673 cells assessed as caspase-3 activation at 0.05 uM to 5 uM after 24 hrs by luminescence assay relative to control; type: functional
How it was run: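 Caspase-3/7 activation measured with a Caspase-Glo 3/7 luminescent assay. Cells were plated as for the high-throughput viability assay and exposed for 24 h to serial dilutions. EC50 was obtained from the dose-response.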

NCI-H929 = assay: Induction of apoptosis in human NCI-H929 cells assessed as increase in cleaved caspase-3 level at 0.005 uM after 24 hrs by FACS flow cytometric analysis relative to control; type: functional
How it was run: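 Active caspase-3 was detected with a FITC-labelled monoclonal antibody by flow cytometry, and the percentage of cells with raised cleaved caspase-3 is reported. Triplicate experiments.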

[1] = Cytotoxicity against human MDA-MB-436 cells after 72 hrs by resazurin/resorufin-based fluorescence assay; type: functional, cell-based; conditions: MDA-MB-436, 72 h
CDK2/Cyclin A2 [2] = biological target: T1, CDK2/Cyclin A2 (Homo sapiens, UniProt P24941); assay: Inhibition of human CDK2/Cyclin A2 using PKTPKKAKKL as substrate by fluorescence assay; type: protein-complex assay
MDA-MB-468 = assay: Cytotoxicity against human MDA-MB-468 cells after 72 hrs by MTT assay; type: functional, cell-based; conditions: MDA-MB-468, 72 h
How it was run: (§2)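 Cells kept in RPMI or DMEM with 10% FBS at 37 °C, 5% CO₂ and allowed to attach overnight; 72 h with increasing inhibitor concentrations; then 1 mg/mL MTT for 3 h, DMSO solubilisation, OD read at 540 nm. Testis lines had culture conditions adapted to them. Dose-response in triplicate, 9 concentrations between 0.02 and 100 μM, averaged.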

CDK2/Cyclin A2 [3] = biological target: T1, CDK2/Cyclin A2; assay: Inhibition of human CDK2/Cyclin A2 using PKTPKKAKKL as substrate by P33-radiolabeled assay; type: protein-complex assay
How it was run: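 Radiometric (P33) kinase assay run by a contract lab on CDK–cyclin complexes. Inhibitor tested in duplicate at 0.05 nM to 1000 nM with ATP at 10 μM. […] For the in-house assays, IC50 was obtained by Hill-equation fitting.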

[4] = Cytotoxicity against mouse TM4 cells after 72 hrs by MTT assay; type: functional, cell-based; conditions: TM4, 72 h; how it was run: as §2
[5] = Cytotoxicity against mouse GC-2 cells after 72 hrs by MTT assay; type: functional, cell-based; conditions: GC-2, 72 h; how it was run: as §2
[6] = Cytotoxicity against mouse GC-1 cells after 72 hrs by MTT assay; type: functional, cell-based; conditions: GC-1, 72 h; how it was run: as §2

IC50 (CDK2/Cyclin A2 [2]) [nM]	IC50 (CDK2/Cyclin A2 [3]) [nM]	Structure (SMILES)	IC50 (BT-549) [nM]	IC50 (SK-BR-3) [nM]	IC50 (MDA-MB-231) [nM]	Activity (A673) [%]	Activity (NCI-H929) [%]	IC50 [1] [nM]	IC50 (MDA-MB-468) [nM]	IC50 [4] [nM]	IC50 [5] [nM]	IC50 [6] [nM]
		CCc1cnn2c(NCc3ccc[n+]([O-])c3)cc(N3CCCC[C@H]3CCO)nc12 [DINACICLIB]	> 10000	< 5	< 5	280	63	< 5				
20	0.9	Nc1nc(Nc2ccc(S(N)(=O)=O)cc2)sc1C(=O)c1cccnc1							2800	13000	> 30000	20000
